eIF4H FP inh: inhibitors of RNA binding by human eIF4H; AID 2012; inhibition, % at 35 µM; Q15056; actives 0.94% (n = 290,000); eIF4H fluorescence polarization binding assay;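 further: calls also rest on retests at 20 µM and on dose response follow-up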
PABP FP inh: PABP-poly(A) binding inhibition. P11940. PABP-poly(A) RNA binding, fluorescence polarization. inhibition, % at 35 µM. actives 1% (n = 290,000). AID 2014;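 further: calls also rest on retests at 20 µM and on dose response follow-up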
SKN-1 inh: inhibitors of C. elegans SKN-1; AID 624304; actives 0.49% (n = 360,000); C. elegans VP596 Pgst-4::GFP/RFP ratio, acrylamide-induced, 24 h; inhibition, % at 21.8 µM;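 active means interference check ratio from 0.5 to 1.5 plus GFP to RFP signal ratio inhibition reaching or exceeding a fixed threshold, cut at about 30% in these data, passing the limit was not always enough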
MLLE-PAM2 inh: inhibitors of microRNA-mediated deadenylation, human PABP1 MLLE binding; inhibition, % at 20 µM; GST-MLLE / FITC-PAM2 fluorescence polarization; actives 0.36% (n = 360,000); AID 588489; P11940; in the data active means inhibition above about 35%, passing the limit was not always enough;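 further: plate controls were DMSO wells with GST-MLLE for no effect and wells lacking GST-MLLE protein for full effect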
MT1-MMP act inh: MT1-MMP (human) activation inhibition. AID 651647. P50281. actives 0.061% (n = 360,000). HT1080 RFP-PRO-GFP cells, GFP/RFP ratio fluorescence, overnight; percent of plate control window, DMSO zero. GFP/RFP ratio change, % at 20 µM;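 active means GFP/RFP ratio change of at least 30% with cell ATP level not reduced by more than half and red fluorescence within 50% of control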
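Assay system: HT1080 RFP-PRO-GFP cells. Benchmarks: DMSO vehicle wells and RFP-L50D-GFP reporter cell wells. Times: overnight cell settling, then overnight compound exposure, 37 °C, 5% CO2. Compound: 20 µM single dose, 1% DMSO. Read-out basis: GFP/RFP fluorescence ratio.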
MT1-MMP conf: blocks activation of human MT1-MMP in validation testing. inhibition, % at 20 µM. HT1080 RFP-PRO-GFP cells, GFP and RFP fluorescence ratio, overnight. shares compounds with MT1-MMP act inh. actives 10% (n = 200);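 active means inhibition of at least 50% in the primary cell screen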
* = called active by the depositor; . = not tested or not shown. An excerpt weighted towards active compounds, which were near 1.7% of everything screened. Unless noted, how the calls were made is not given here.

SMILES | eIF4H FP inh | PABP FP inh | SKN-1 inh | MLLE-PAM2 inh | MT1-MMP act inh | MT1-MMP conf
O=C(CCC(=O)N1CCOc2ccccc21)Nc1ccccc1Cl | -5.7 | 1.0 | 15.3 | -4.1 | 3.4 | .
COc1cc(N(C)C)ccc1C=c1c2ccccc2n2c1cc(-c1ccccc1)[n+]2C | . | . | 68.5 | -94.9 | 64.5* | 64.7*
CCN1/C(=C\C=C2\C(=O)N(c3ccccc3)C(=S)N2C)Sc2ccccc21 | 9.5 | -8.2 | 64.4 | -10.7 | 38.7* | 28.9
CN(Cc1ccccc1)C(=O)[C@@H]1CCCN1S(=O)(=O)c1ccc(Cl)cc1 | -7.5 | 1.9 | 14.2 | 15.8 | 2.1 | .
CN(CCOc1ccccc1)C(=O)c1ccc(F)c(S(=O)(=O)N2CCOCC2)c1 | . | . | 6.2 | 6.8 | -1.4 | .

Source: PubChem
